Active and inactive are the calls of the source. The calls are words filed in the database; no cut-off is given here.
Legend:
Fusarium oxysporum [1] = experiment: Antifungal activity against Fusarium oxysporum 2 after 24 hrs by disc diffusion method; assay type: functional
Summary of the method: (§1)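 Disc diffusion on Candida albicans strains 1 and 2 (yeast suspension), Fusarium oxysporum strains 1 and 2 and Mucor sp. (mycelial suspension), spread on YPG or PDA agar. Compound at graded amounts per filter-paper disc, 28 °C for 24 h. MIC taken as the lowest amount giving a 2 mm inhibition zone. Controls: 50% v/v DMSO vehicle, cycloheximide, amphotericin B.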

Benjaminiella poitrasii [2] = experiment: Inhibition of Benjaminiella poitrasii chitin synthase at 4 ug/mL
Summary of the method: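 Chitin synthase from Benjaminiella poitrasii measured with and without compound at 4 µg/ml, using a non-radioactive chitin synthase assay. Nikkomycin Z used as reference.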

Fusarium oxysporum [3] = experiment: Antifungal activity against Fusarium oxysporum 1 at 40 ug/disc after 24 hrs by disc diffusion method; assay type: functional; settings: for zone of inhibition at 40 µg/disc: read-out: IZ
Summary of the method: (§2)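 Yeast suspensions (C. albicans strains 1, 2) and mycelial suspensions (F. oxysporum strains 1, 2; Mucor sp.) spread on YPG (0.3% yeast extract, 0.5% peptone, 1% glucose) or PDA agar. Compound applied on filter-paper discs at the stated amount; 28 °C, 24 h. Read-out is inhibition zone diameter. Controls: 50% v/v DMSO vehicle, cycloheximide, amphotericin B.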

Fusarium oxysporum [4] = experiment: Antifungal activity against Fusarium oxysporum 2 at 100 ug/disc after 24 hrs by disc diffusion method; assay type: functional; settings: read-out: IZ; summary of the method: as §2
Candida albicans [5] = experiment: Antifungal activity against Candida albicans 2 at 60 ug/disc after 24 hrs by disc diffusion method; assay type: functional; settings: for zone of inhibition at 60 µg/disc: read-out: IZ; summary of the method: as §2
Candida albicans [6] = experiment: Antifungal activity against Candida albicans 1 at 100 ug/disc after 24 hrs by disc diffusion method; assay type: functional; settings: read-out: IZ; summary of the method: as §2
Candida albicans [7] = experiment: Antifungal activity against Candida albicans 1 at 60 ug/disc after 24 hrs by disc diffusion method; assay type: functional; settings: for zone of inhibition at 60 µg/disc: read-out: IZ; summary of the method: as §2
Fusarium oxysporum [8] = experiment: Antifungal activity against Fusarium oxysporum 2 at 60 ug/disc after 24 hrs by disc diffusion method; assay type: functional; settings: read-out: IZ; summary of the method: as §2
Fusarium oxysporum [9] = experiment: Antifungal activity against Fusarium oxysporum 1 at 100 ug/disc after 24 hrs by disc diffusion method; assay type: functional; settings: read-out: IZ; summary of the method: as §2
Benjaminiella poitrasii [10] = experiment: Inhibition of yeast hypha transition at 20 ug/mL after 4 hrs
Candida albicans [11] = experiment: Antifungal activity against Candida albicans 2 at 40 ug/disc after 24 hrs by disc diffusion method; assay type: functional; settings: for zone of inhibition at 40 µg/disc: read-out: IZ; summary of the method: as §2
Mucor [12] = experiment: Antifungal activity against Mucor at 100 ug/disc after 24 hrs by disc diffusion method; assay type: functional; settings: for zone of inhibition at 100 µg/disc: read-out: IZ; summary of the method: as §2
Mucor [13] = experiment: Antifungal activity against Mucor at 60 ug/disc after 24 hrs by disc diffusion method; assay type: functional; settings: for zone of inhibition at 60 µg/disc: read-out: IZ; summary of the method: as §2
Fusarium oxysporum [14] = experiment: Antifungal activity against Fusarium oxysporum 2 at 40 ug/disc after 24 hrs by disc diffusion method; assay type: functional; settings: for zone of inhibition at 40 µg/disc: read-out: IZ; summary of the method: as §2
Candida albicans [15] = experiment: Antifungal activity against Candida albicans 2 after 24 hrs by disc diffusion method; assay type: functional; summary of the method: as §1
Candida albicans [16] = experiment: Antifungal activity against Candida albicans 2 at 100 ug/disc after 24 hrs by disc diffusion method; assay type: functional; settings: read-out: IZ; summary of the method: as §2
Fusarium oxysporum [17] = experiment: Antifungal activity against Fusarium oxysporum 1 after 24 hrs by disc diffusion method; assay type: functional; summary of the method: as §1
Candida albicans [18] = experiment: Antifungal activity against Candida albicans 1 at 40 ug/disc after 24 hrs by disc diffusion method; assay type: functional; settings: for zone of inhibition at 40 µg/disc: read-out: IZ; summary of the method: as §2
Mucor [19] = experiment: Antifungal activity against Mucor at 40 ug/disc after 24 hrs by disc diffusion method; assay type: functional; settings: for zone of inhibition at 40 µg/disc: read-out: IZ; summary of the method: as §2
Fusarium oxysporum [20] = experiment: Antifungal activity against Fusarium oxysporum 1 at 60 ug/disc after 24 hrs by disc diffusion method; assay type: functional; settings: read-out: IZ; summary of the method: as §2
Mucor [21] = experiment: Antifungal activity against Mucor at after 24 hrs by disc diffusion method; assay type: functional; summary of the method: as §1
Candida albicans [22] = experiment: Antifungal activity against Candida albicans 1 after 24 hrs by disc diffusion method; assay type: functional; summary of the method: as §1

SMILES	MIC (Fusarium oxysporum [1]) [µg/disc]	inhibition (Benjaminiella poitrasii [2]) [%]	zone of inhibition at 100 µg/disc (Fusarium oxysporum [4]) [mm]	zone of inhibition at 60 µg/disc (Candida albicans [5]) [mm]	zone of inhibition at 100 µg/disc (Candida albicans [6]) [mm]	zone of inhibition at 60 µg/disc (Candida albicans [7]) [mm]	zone of inhibition at 60 µg/disc (Fusarium oxysporum [8]) [mm]	zone of inhibition at 100 µg/disc (Fusarium oxysporum [9]) [mm]	inhibition at 20 µg/mL (Benjaminiella poitrasii [10]) [%]	zone of inhibition at 100 µg/disc (Mucor [12]) [mm]	zone of inhibition at 60 µg/disc (Mucor [13]) [mm]	MIC (Candida albicans [15]) [µg/disc]	zone of inhibition at 100 µg/disc (Candida albicans [16]) [mm]	MIC (Fusarium oxysporum [17]) [µg/disc]	Activity (Mucor [19])	zone of inhibition at 60 µg/disc (Fusarium oxysporum [20]) [mm]	MIC (Mucor [21]) [µg/disc]	MIC (Candida albicans [22]) [µg/disc]	zone of inhibition at 40 µg/disc (Fusarium oxysporum [3]) [mm]	zone of inhibition at 40 µg/disc (Fusarium oxysporum [14]) [mm]	also measured
N#Cc1c(N)nc2c(c1-c1ccc(Cl)cc1)C(=O)CCC2	60	81	7	3	5	3	4	7	95	10	7	40	5	60	inactive	4	60	40			Activity (Fusarium oxysporum [3]): inactive; zone of inhibition at 40 µg/disc (Candida albicans [11]): 2 mm; Activity (Fusarium oxysporum [14]): inactive; zone of inhibition at 40 µg/disc (Candida albicans [18]): 2 mm
CC(=O)N(C(C)=O)c1nc2c(c(-c3ccc(C)cc3)c1C#N)C(=O)CCC2	60	61	4	4	6	4	2	4	90	10	7	60	6	60		2	40	60			Activity (Fusarium oxysporum [3]): inactive; Activity (Candida albicans [11]): inactive; Activity (Fusarium oxysporum [14]): inactive; Activity (Candida albicans [18]): inactive; zone of inhibition at 40 µg/disc (Mucor [19]): 3 mm
COc1cc(-c2c(C#N)c(N)nc3c2C(=O)CCC3)cc(OC)c1OC	20	81	4		7		2	4	95			100	7	20	inactive	2		100	2	2	Activity (Candida albicans [5]): inactive; Activity (Candida albicans [7]): inactive; Activity (Candida albicans [11]): inactive; Activity (Mucor [12]): inactive; Activity (Mucor [13]): inactive; Activity (Candida albicans [18]): inactive
N#Cc1c(N)nc2c(c1-c1cccc(N)c1)C(=O)CCC2	40	76	5	3	6	3	3	5	95	10	7	60	6	40		3	40	60	2	2	Activity (Candida albicans [11]): inactive; Activity (Candida albicans [18]): inactive; zone of inhibition at 40 µg/disc (Mucor [19]): 5 mm
N#Cc1c(N)nc2c(c1-c1cccc(NC(=O)Nc3cccc(-c4c(C#N)c(N)nc5c4C(=O)CCC5)c3)c1)C(=O)CCC2	60	91	6	3	7	3	2	6	95			40	7	60	inactive	2		40			Activity (Fusarium oxysporum [3]): inactive; zone of inhibition at 40 µg/disc (Candida albicans [11]): 3 mm; Activity (Mucor [12]): inactive; Activity (Mucor [13]): inactive; Activity (Fusarium oxysporum [14]): inactive; zone of inhibition at 40 µg/disc (Candida albicans [18]): 3 mm
Cc1ccc(-c2c(C#N)c(N)nc3c2C(=O)CCC3)cc1	40	91	7	4	7	4	3	7	90	14	10	40	7	40	inactive	3	60	40	2	2	zone of inhibition at 40 µg/disc (Candida albicans [11]): 3 mm; zone of inhibition at 40 µg/disc (Candida albicans [18]): 3 mm
N#Cc1c(N)nc2c(c1-c1ccccc1Cl)C(=O)CCC2	40	86	6	2	4	2	3	6	95	10	7	60	4	40	inactive	3	60	60	2	2	Activity (Candida albicans [11]): inactive; Activity (Candida albicans [18]): inactive
N#Cc1c(N)nc2c(c1-c1cccc(NC(=O)CCN3CCOCC3)c1)C(=O)CCC2	40	61	5	2	7	2	3	5	95			40	7	40	inactive	3		40	2	2	zone of inhibition at 40 µg/disc (Candida albicans [11]): 2 mm; Activity (Mucor [12]): inactive; Activity (Mucor [13]): inactive; zone of inhibition at 40 µg/disc (Candida albicans [18]): 2 mm

From ChEMBL document CHEMBL1137451, “Synthesis and evaluation of antifungal properties of a series of the novel 2-amino-5-oxo-4-phenyl-5,6,7,8-tetrahydroquinoline-3-carbonitrile and its analogues” (Bioorg Med Chem, 2007)
